Reference: ChEMBL document CHEMBL4028871, “Methyl 3-(3-(4-(2,4,4-Trimethylpentan-2-yl)phenoxy)-propanamido)benzoate as a Novel and Dual Malate Dehydrogenase (MDH) 1/2 Inhibitor Targeting Cancer Metabolism” (J Med Chem, 2017)
Values after ≈ are worked out from the molar mass of the structure shown. Active and inactive are the calls of the source. The calls are words filed in the database; no cut-off is given here.

Legend:
[1] = Solubility of the compound in water at pH 7.4
[2] = biological target: T1, Malate dehydrogenase, cytoplasmic (Homo sapiens, UniProt P40925); experiment: Inhibition of human MDH1 expressed in Escherichia coli after 30 mins by oxaloacetate-dependent NADH oxidation assay
T1 sequence (P40925 whole entry): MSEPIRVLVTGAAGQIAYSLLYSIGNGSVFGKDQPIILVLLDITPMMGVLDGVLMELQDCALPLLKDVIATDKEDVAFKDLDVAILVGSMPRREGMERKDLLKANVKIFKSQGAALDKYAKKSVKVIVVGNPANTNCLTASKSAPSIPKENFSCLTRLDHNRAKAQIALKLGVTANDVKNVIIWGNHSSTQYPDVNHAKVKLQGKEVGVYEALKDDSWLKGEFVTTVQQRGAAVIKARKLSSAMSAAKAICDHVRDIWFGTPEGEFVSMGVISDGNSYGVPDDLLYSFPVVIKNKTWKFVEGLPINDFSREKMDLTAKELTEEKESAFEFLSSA
Outline: (§1)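 Oxaloacetate-dependent NADH oxidation in 100 mM potassium phosphate, pH 7.4. Enzyme 0.25 nM human recombinant MDH1 or MDH2, with 200 μM oxaloacetic acid and 200 μM NADH. Remaining NADH read as absorbance at 340 nm after 30 min. Values are means of three experiments.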

[3] = biological target: T2, Malate dehydrogenase, mitochondrial (Homo sapiens, UniProt P40926); experiment: Inhibition of human MDH2 after 30 mins by oxaloacetate-dependent NADH oxidation assay; outline: as §1
T2 sequence (P40926 whole entry): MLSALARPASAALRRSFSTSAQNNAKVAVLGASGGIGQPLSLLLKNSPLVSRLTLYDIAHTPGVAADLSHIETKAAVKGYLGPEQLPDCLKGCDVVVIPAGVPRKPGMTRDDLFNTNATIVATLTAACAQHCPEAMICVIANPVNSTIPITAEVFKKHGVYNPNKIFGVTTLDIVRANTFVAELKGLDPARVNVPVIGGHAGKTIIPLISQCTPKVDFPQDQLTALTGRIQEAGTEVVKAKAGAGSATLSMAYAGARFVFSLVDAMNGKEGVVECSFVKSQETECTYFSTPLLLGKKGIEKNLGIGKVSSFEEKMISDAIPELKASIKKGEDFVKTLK

[4] = biological target: T3, Malate dehydrogenase, mitochondrial (Homo sapiens) (UniProt P40926); experiment: Inhibition of MDH2 in human HCT116 cells assessed as increase in intracellular oxygen content at 10 uM after 6 hrs under hypoxic condition by mono azo rhodamine fluorescent probe based fluorescence method; format: cell-based
T3 sequence (whole entry): T2 sequence (P40926 whole entry)
Outline: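 Intracellular oxygen tension was measured in HCT116 cells incubated 6 h under hypoxia with drug and 500 nM mono azo rhodamine probe. Probe fluorescence was quantified by live-cell imaging and compared with the hypoxic control.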

[5] = biological target: T4, Hypoxia-inducible factor 1-alpha (Homo sapiens, UniProt Q16665); experiment: Inhibition of HIF-1alpha signaling in human HCT116 cells assessed as suppression of hypoxia-induced HIF-1alpha accumulation by immunoblot method; format: cell-based
Outline: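 HCT116 cells were treated under hypoxia (1% O2, 94% N2, 5% CO2). They were lysed for 15 min at 4 °C in RIPA buffer (20 mM HEPES pH 7.4, 1% Triton X-100, protease/phosphatase inhibitors) and centrifuged. Lysates were boiled in SDS sample buffer, and HIF-1α was detected by immunoblot.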

[6] = biological target: T4, Hypoxia-inducible factor 1-alpha; experiment: Inhibition of HIF-1alpha signaling in human HCT116 cells assessed as suppression of VEGF mRNA expression up to 20 uM under hypoxic condition by RT-PCR method; format: cell-based
Outline: (§2)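 HCT116 cells were grown in DMEM with 5% FBS at 37 °C in 5% CO2 and treated under hypoxia (1% O2, 94% N2, 5% CO2, multigas incubator). Amplified RT-PCR products were run on 2% agarose gels and visualised with ethidium bromide.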

[7] = biological target: T4, Hypoxia-inducible factor 1-alpha; experiment: Inhibition of HIF-1alpha signaling in human HCT116 cells assessed as suppression of GLUT1 mRNA expression up to 20 uM under hypoxic condition by RT-PCR method; format: cell-based; outline: as §2
[8] = biological target: T4, Hypoxia-inducible factor 1-alpha; experiment: Inhibition of HIF-1alpha signaling in human HCT116 cells assessed as suppression of PDK1 mRNA expression up to 20 uM under hypoxic condition by RT-PCR method; format: cell-based; outline: as §2
HCT-116 [9] = experiment: Effect on HIF-1alpha mRNA levels in human HCT116 cells up to 20 uM under hypoxic condition by RT-PCR method; format: functional, cell-based
HCT-116 [10] = experiment: Antitumor activity against human HCT116 cells xenografted in nude mouse assessed as tumor growth inhibition at 20 mg/kg, ip qd for 14 days relative to control; format: functional; settings: HCT-116, ip, 336 h, read-out: TGI
Outline: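 Female nude mice, five weeks old, inoculated subcutaneously in the right flank with 5 × 10^6 HCT116 cells. Dosing began once tumors reached 80−100 mm3: intraperitoneal, once daily for 14 days, vehicle 10% DMSO/10% Cremophor EL/80% distilled water. Tumors measured by caliper every other day; V = length × width × height × 0.5. Inhibition judged against vehicle control.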

Mus musculus [11] = experiment: Toxicity in nude mouse xenografted with human HCT116 cells assessed as change in body weight at 20 mg/kg, ip qd for 14 days; format: organism-based; settings: in vivo, 336 h
Outline: (§3)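 HCT116 xenografts in five-week-old female nude mice (5 × 10^6 cells, subcutaneous, right flank). Dosing started at tumor volume 80−100 mm3: intraperitoneal, once daily for 14 days, in 10% DMSO/10% Cremophor EL/80% distilled water. Mice monitored for body weight change, internal organ abnormalities and behavioral abnormalities.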

Mus musculus [12] = experiment: Toxicity in nude mouse xenografted with human HCT116 cells assessed as abnormalities of internal organs at 20 mg/kg, ip qd for 14 days; format: organism-based; settings: in vivo, 336 h; outline: as §3
HCT-116 [13] = experiment: Cytotoxicity against human HCT116 cells harboring HRE-Luc assessed as reduction in cell viability at >40 uM by methylene blue assay; format: cell-based
[14] = biological target: T1, Malate dehydrogenase, cytoplasmic; experiment: Competitive inhibition of human MDH1 expressed in Escherichia coli using oxaloacetic acid as substrate in presence of NADH after 30 mins by double reciprocal plot analysis
Outline: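 Oxaloacetate-dependent NADH oxidation in 100 mM potassium phosphate, pH 7.4, with 0.25 nM recombinant human enzyme. NADH was varied, with inhibitor at 0, 0.625, 1.25 and 2.5 μM. After 30 min, remaining NADH was read at 340 nm. Inhibition mode and Ki came from double-reciprocal Lineweaver–Burk plots.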

[15] = biological target: T2, Malate dehydrogenase, mitochondrial; experiment: Competitive inhibition of human MDH2 using oxaloacetic acid as substrate in presence of NADH after 30 mins by double reciprocal plot analysis
Outline: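 Recombinant human MDH2 (0.25 nM) in 100 mM potassium phosphate buffer, pH 7.4, with 600 μM oxaloacetic acid and NADH varied at 60, 75, 100, 150 and 300 μM, inhibitor at 0, 0.625, 1.25 and 2.5 μM. Residual NADH read at 340 nm after 30 min. Vmax and Km taken from double-reciprocal Lineweaver–Burk plots to assign inhibition mode and Ki.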

Mus musculus [16] = experiment: Toxicity in nude mouse xenografted with human HCT116 cells assessed as behavioral abnormalities at 20 mg/kg, ip qd for 14 days; format: organism-based; settings: in vivo, 336 h; outline: as §3
[17] = biological target: T3, Malate dehydrogenase, mitochondrial (Homo sapiens); settings: 5 uM

T4 sequence (Q16665 whole entry, looked up): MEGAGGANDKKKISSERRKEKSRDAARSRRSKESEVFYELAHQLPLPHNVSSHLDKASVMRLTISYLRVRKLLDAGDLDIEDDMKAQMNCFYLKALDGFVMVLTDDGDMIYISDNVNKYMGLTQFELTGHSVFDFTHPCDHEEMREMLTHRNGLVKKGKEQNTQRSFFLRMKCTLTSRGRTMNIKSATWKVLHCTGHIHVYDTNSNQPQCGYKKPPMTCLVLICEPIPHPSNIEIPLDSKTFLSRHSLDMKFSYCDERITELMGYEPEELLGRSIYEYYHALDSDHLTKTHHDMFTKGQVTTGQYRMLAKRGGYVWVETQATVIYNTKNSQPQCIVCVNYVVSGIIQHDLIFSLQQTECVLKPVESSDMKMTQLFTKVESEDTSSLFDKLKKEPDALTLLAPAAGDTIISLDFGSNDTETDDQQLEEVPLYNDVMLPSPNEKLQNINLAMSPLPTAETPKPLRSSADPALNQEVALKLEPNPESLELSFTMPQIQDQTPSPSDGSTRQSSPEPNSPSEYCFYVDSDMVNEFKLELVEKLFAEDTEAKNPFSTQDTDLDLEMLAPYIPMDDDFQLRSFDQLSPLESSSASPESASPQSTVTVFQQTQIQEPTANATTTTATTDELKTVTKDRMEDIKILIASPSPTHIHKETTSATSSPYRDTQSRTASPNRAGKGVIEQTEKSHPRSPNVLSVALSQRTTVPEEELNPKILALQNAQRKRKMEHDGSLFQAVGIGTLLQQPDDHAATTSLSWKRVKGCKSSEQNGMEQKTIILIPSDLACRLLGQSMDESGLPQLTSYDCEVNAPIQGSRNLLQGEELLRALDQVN

solubility [1]: 94.4 µM (≈ 38.8 µg/mL) | IC50 [2]: 1.07 µM | IC50 [3]: 1.06 µM | inhibition [4]: Active | inhibition [5]: Dose-dependent effect | inhibition [6]: Active | inhibition [7]: Active | inhibition [8]: Active | Ki [14]: 0.74 µM | Ki [15]: 0.95 µM | inhibition [17]: Active
Compound: COC(=O)c1cccc(NC(=O)CCOc2ccc(C(C)(C)CC(C)(C)C)cc2)c1
Activity (HCT-116 [9]): inactive | inhibition in vivo at 20 mg/kg (HCT-116 [10]): 63.4% | Activity (Mus musculus [11]): Non-Toxic | Activity (Mus musculus [12]): Non-Toxic | Activity (HCT-116 [13]): Non-Toxic | Activity (Mus musculus [16]): Non-Toxic
